Data reported in publication PMC3064798 (Nucleic Acids Research, 2011).
Where “and” joins values, the source holds several entries; their conditions need not be identical. Equal values may be shown once.

What was measured:
Vent(exo^−) polymerase [1] = target: T1, Vent(exo^−) polymerase (Thermococcus litoralis, UniProt P30317, D141A/DEL1082-1471/DEL495-1032/E143A); conditions: cited from earlier work
T1 sequence (P30317 with tags, fused parts or gaps D141A/E143A/DEL495-1032/DEL1082-1471): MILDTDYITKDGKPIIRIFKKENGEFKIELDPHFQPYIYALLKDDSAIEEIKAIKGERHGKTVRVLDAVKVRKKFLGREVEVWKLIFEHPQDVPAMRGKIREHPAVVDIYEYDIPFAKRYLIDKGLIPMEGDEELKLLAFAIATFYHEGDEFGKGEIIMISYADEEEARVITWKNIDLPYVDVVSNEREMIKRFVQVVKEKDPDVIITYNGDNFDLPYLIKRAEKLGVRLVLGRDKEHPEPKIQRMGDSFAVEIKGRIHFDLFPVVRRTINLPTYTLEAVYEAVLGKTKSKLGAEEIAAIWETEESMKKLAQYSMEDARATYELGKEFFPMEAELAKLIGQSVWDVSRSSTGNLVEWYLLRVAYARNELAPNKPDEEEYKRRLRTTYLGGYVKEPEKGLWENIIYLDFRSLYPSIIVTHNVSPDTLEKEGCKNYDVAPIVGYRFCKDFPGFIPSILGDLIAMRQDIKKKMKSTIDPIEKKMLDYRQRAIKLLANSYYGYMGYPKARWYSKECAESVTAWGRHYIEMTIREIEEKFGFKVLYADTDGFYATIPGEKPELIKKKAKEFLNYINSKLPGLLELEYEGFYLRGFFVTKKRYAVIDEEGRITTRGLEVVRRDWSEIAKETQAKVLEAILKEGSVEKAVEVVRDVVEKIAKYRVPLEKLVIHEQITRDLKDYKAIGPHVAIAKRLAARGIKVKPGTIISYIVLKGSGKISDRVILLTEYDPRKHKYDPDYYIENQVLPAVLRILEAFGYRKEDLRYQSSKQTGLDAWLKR

Vent(exo^−) polymerase [2] = target: T1, Vent(exo^−) polymerase; assay: PCR of TCF1 exons 2 and 10 with TTP or HOMedUTP; type: biochemical; conditions: 200 μM each dNTP
Procedure, shortened: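 Human genomic DNA (~50 ng) was amplified with 0.4 µM primer pairs and one unit of Vent(exo−). Buffer was 1× ThermoPol (20 mM Tris–HCl pH 8.8, 2 mM MgSO4, etc.) with 1 M betaine. dATP, dCTP and dGTP were at 200 μM each, with TTP or HOMedUTP. Cycling: 95°C 4 min; 35× (95°C 30 s, 59°C 30 s, 72°C 90 s); 72°C 7 min. Expected products: 602 bp (exon 2) and 670 bp (exon 10).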

Vent(exo^−) polymerase [3] = target: T1, Vent(exo^−) polymerase; assay: Nucleotide selectivity; type: biochemical; conditions: each mismatch combination
Procedure, shortened: (§1)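 Base discrimination was measured by PEP assay. OligoTemplate-4 was replaced with 40 nM oligoTemplate-2 or oligoTemplate-5 to give mismatched template bases. For the T—G mismatch, 5 nM BODIPY-FL primer-3 was hybridised to 40 nM oligoTemplate-8. The selectivity ratio is the mismatched IC50 divided by the matched IC50.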

Therminator polymerase [4] = target: T2, Therminator polymerase (Thermococcus sp., UniProt Q56366, A485L/D141A/E143A); assay: Nucleotide selectivity; type: biochemical
T2 sequence (Q56366 1-775 D141A/E143A/A485L): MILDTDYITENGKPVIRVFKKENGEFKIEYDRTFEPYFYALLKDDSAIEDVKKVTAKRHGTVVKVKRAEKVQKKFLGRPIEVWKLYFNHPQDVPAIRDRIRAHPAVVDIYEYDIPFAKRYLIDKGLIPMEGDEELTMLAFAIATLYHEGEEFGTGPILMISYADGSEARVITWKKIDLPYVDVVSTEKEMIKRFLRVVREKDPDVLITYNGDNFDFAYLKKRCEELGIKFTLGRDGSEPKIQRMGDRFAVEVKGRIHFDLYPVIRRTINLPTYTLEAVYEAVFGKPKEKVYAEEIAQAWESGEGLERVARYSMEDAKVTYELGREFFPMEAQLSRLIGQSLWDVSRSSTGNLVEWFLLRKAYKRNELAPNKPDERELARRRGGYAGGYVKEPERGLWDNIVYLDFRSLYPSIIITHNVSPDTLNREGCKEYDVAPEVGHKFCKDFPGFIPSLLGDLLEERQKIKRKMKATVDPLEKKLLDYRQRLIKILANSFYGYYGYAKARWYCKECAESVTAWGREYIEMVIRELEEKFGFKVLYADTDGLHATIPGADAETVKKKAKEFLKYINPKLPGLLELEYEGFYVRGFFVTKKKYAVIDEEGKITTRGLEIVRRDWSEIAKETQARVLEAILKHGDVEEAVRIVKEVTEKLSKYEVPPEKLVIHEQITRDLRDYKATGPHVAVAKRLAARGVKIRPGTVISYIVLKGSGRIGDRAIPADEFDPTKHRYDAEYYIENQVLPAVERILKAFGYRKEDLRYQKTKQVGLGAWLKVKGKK
Procedure, shortened: as §1

Vent(exo^−) polymerase [5] = target: T1, Vent(exo^−) polymerase; assay: Weighted-sum assay for termination; type: biochemical; conditions: nucleotide at 3 μM (∼1000× IC50), oligoTemplate-7
Therminator polymerase [6] = target: T2, Therminator polymerase; assay: Weighted-sum assay for termination; type: biochemical; conditions: nucleotide at 3 μM (∼1000× IC50), oligoTemplate-7
[7] = Photochemical cleavage studies; type: physicochemical; conditions: 50 mM NaN3; 365 nm UV; incorporated in primer-1/oligoTemplate-4
Procedure, shortened: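 Analogs (100 nM final) were incorporated as in PEP on BODIPY-FL primer-1/oligoTemplate-4 (10 nM/80 nM). Reactions were quenched in FBD solution (20% formamide, 10 mM Na2EDTA pH 8.0, Blue Dextran) or 50 mM sodium azide. Samples were irradiated at 365 nm for various times, then iced, mixed with formamide stop solution and run on an AB 377 sequencer. DT50 is the time for 50% cleavage, from triplicates ± 1 SD.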

TaqFS polymerase = TaqFS polymerase (Thermus aquaticus, UniProt P19821, F667Y/G46D); assay: PEP; type: biochemical; conditions: TaqFS; Not Active = no visible +1 band in 377 gel image at 100 μM
Procedure, shortened: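 Polymerase end-point assay for single-base incorporation. 5 nM BODIPY-FL-labelled primer-1 was hybridised to 40 nM oligoTemplate-4, with the interrogation base complementary to dU. Absence of a +1 band on the 377 gel image at 100 μM counts as not active. IC50 was averaged from triplicates ± 1 SD. Incorporation bias is the analog IC50 divided by the natural-nucleotide (HOMedUTP) IC50.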

Therminator polymerase [8] = target: T2, Therminator polymerase; assay: Ten cycle CRT sequencing; type: biochemical; conditions: 3 μM; UV cleavage in 50 mM sodium azide
Procedure, shortened: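 Biotinylated oligoTemplate-7 was bound to streptavidin M-270 beads with BODIPY-FL primer-2S, then preloaded with 0.5 U Therminator in 1× ThermoPol on ice for 5 min. Each cycle: incorporation at 65°C for 5 min, W10 washes, then 365 nm UV (~0.7 W/cm2, 4× 1 min) in 50 mM azide and ThermoPol washes. After ten cycles, products were run on a 10% polyacrylamide gel (377). Band quantification gave cycle efficiency (incorporation × cleavage) and dephasing (%n–2, %n–1, %n+1).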

Chain of TaqFS polymerase (P19821 whole entry G46D/F667Y): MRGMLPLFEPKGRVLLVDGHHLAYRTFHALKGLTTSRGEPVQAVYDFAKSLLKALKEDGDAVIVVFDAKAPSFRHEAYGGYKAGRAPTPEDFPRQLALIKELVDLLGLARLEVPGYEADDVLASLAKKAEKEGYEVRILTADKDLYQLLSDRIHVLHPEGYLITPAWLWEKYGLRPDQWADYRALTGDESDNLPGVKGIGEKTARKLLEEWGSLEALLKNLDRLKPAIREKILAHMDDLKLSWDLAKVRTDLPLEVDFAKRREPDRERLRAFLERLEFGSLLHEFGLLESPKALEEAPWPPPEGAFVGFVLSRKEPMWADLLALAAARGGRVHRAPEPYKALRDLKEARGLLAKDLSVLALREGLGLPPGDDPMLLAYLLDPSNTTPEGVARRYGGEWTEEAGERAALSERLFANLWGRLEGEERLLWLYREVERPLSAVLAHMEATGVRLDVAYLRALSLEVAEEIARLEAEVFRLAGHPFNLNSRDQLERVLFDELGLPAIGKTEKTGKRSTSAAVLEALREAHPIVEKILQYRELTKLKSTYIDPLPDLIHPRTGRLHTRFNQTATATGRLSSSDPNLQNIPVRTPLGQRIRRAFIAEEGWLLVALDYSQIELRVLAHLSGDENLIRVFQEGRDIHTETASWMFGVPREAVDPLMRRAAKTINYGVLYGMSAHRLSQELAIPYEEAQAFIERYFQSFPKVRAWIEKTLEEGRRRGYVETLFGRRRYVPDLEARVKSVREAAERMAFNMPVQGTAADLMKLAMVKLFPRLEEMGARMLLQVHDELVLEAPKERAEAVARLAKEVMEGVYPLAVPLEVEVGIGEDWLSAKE

SMILES	Selectivity ratios / mismatch discrimination (in words) (Therminator polymerase [4])	Weighted-sum value (Vent(exo^−) polymerase [5])	Weighted-sum value (Therminator polymerase [6])	DT50 values (time at which 50% of 2-nitrobenzyl groups were photochemically cleaved) [7]	further results
C=CCO[C@H]1C[C@H](n2cnc3c(N)ncnc32)O[C@@H]1COP(=O)(O)OP(=O)(O)OP(=O)(O)O [3′-O-allyl-dATP]	–	–	–	–	Incorporation by polymerase (in words) (Vent(exo^−) polymerase [1]): not efficiently incorporated
O=c1[nH]c(=O)n([C@H]2C[C@H](O)[C@@H](COP(=O)(O)OP(=O)(O)OP(=O)(O)O)O2)cc1CO [HOMedUTP, 5-hydroxymethyl-2′-deoxyuridine triphosphate]	–	–	–	–	PCR product yield and size, HOMedUTP in place of TTP (Vent(exo^−) polymerase [2]): Comparable yields and product size; Selectivity ratio (mismatched IC50/matched IC50) (Vent(exo^−) polymerase [3]): greater than three orders of magnitude
Cc1cn([C@H]2C[C@H](O)[C@@H](COP(=O)(O)OP(=O)(O)OP(=O)(O)O)O2)c(=O)n(Cc2ccccc2[N+](=O)[O-])c1=O [T.I, N^3-(2-Nitrobenzyl)-thymidine-5’-triphosphate]	indiscriminately against all mismatched template bases	–	–	–	–
CC(C)[C@H](OCc1cn([C@H]2C[C@H](O)[C@@H](COP(=O)(O)OP(=O)(O)OP(=O)(O)O)O2)c(=O)[nH]c1=O)c1ccccc1[N+](=O)[O-] [dU.IV, 5-[(S)-1-(2-Nitrophenyl)-2-methyl-propyloxy]methyl-2'-deoxyuridine-5’-triphosphate]	almost three orders of magnitude	1.7 and 1.7 ± 0.1	1.9 and 1.9 ± 0.2	1.8 s and 1.8 ± 0.1 s	–
CC(C)(C)[C@H](OCc1cn([C@H]2C[C@H](O)[C@@H](COP(=O)(O)OP(=O)(O)OP(=O)(O)O)O2)c(=O)[nH]c1=O)c1ccccc1[N+](=O)[O-] [dU.V, 5-[(S)-1-(2-nitrophenyl)-2,2-dimethyl-propyloxy]methyl-2'-deoxyuridine-5’-triphosphate]	almost three orders of magnitude	1.0 and 1.0 ± 0.0	1.0 and 1.0 ± 0.0	1.3 s and 1.3 ± 0.1 s	IC50 values (activity in words) (TaqFS polymerase): not incorporated; Overall signal of reaction products over the 10 CRT cycles (Therminator polymerase [8]): remained relatively constant
